Assay results taken from ChEMBL document CHEMBL1131034, “Synthesis and pharmacological characterization of novel 6-fluorochroman derivatives as potential 5-HT1A receptor antagonists” (J Med Chem, 1998).

Assays:
[1] = target: T1, 5-hydroxytryptamine receptor 1A (Homo sapiens) (UniProt P08908); test: Antagonist activity against CHO cells expressing the human 5-hydroxytryptamine 1A receptor in a forskolin stimulated adenylate cyclase (FSC) assay.; format: functional, cell-based
T1 sequence (whole entry): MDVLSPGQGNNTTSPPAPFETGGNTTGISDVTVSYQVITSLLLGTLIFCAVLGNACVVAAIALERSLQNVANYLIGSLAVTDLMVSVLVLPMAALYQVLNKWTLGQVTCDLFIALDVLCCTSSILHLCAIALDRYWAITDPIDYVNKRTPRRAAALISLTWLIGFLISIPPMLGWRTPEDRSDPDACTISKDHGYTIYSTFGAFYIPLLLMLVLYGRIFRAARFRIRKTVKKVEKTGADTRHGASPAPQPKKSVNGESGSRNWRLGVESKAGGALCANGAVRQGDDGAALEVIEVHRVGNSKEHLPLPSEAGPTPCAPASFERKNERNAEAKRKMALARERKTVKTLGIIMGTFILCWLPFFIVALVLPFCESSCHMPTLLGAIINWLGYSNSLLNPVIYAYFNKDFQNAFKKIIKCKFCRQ

[2] = target: T2, 5-hydroxytryptamine receptor 1A (Rattus norvegicus, UniProt P19327); test: Binding affinity against 5-hydroxytryptamine 1A receptor on rat hippocampus using [3H]8-OH-DPAT as radioligand.; format: tissue-based
T2 sequence (P19327 whole entry): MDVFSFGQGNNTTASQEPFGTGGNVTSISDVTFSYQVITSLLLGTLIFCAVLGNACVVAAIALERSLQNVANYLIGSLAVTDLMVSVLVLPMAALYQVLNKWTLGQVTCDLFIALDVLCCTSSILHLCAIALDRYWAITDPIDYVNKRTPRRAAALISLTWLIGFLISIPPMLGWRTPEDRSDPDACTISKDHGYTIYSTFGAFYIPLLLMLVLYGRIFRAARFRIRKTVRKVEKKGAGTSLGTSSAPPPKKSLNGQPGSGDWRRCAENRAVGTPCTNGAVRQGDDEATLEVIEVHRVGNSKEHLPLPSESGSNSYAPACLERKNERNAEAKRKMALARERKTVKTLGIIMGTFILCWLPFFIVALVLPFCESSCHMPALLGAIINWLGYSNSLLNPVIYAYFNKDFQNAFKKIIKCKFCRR

[3] = target: T3, Adrenergic receptor alpha-1 (Rattus norvegicus, UniProt P15823+P23944+P43140); test: Binding affinity against alpha-1 adrenergic receptor on rat cortex using [3H]-prazosin as radioligand.; format: tissue-based, Brain
T3 sequence (P15823 whole entry): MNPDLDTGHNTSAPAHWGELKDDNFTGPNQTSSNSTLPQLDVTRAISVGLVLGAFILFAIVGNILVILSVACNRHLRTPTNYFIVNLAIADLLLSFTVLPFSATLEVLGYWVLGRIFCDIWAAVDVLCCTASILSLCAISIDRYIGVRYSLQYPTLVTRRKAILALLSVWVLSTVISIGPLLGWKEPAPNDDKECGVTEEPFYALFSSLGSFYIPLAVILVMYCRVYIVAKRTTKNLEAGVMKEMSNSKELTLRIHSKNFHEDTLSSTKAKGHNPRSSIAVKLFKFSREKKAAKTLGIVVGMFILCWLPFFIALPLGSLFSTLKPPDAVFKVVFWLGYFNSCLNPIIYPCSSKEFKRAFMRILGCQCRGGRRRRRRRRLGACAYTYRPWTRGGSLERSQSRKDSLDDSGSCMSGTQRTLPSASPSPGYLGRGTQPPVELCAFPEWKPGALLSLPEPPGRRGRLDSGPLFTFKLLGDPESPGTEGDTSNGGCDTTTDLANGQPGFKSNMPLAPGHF
T3 sequence (P23944 whole entry): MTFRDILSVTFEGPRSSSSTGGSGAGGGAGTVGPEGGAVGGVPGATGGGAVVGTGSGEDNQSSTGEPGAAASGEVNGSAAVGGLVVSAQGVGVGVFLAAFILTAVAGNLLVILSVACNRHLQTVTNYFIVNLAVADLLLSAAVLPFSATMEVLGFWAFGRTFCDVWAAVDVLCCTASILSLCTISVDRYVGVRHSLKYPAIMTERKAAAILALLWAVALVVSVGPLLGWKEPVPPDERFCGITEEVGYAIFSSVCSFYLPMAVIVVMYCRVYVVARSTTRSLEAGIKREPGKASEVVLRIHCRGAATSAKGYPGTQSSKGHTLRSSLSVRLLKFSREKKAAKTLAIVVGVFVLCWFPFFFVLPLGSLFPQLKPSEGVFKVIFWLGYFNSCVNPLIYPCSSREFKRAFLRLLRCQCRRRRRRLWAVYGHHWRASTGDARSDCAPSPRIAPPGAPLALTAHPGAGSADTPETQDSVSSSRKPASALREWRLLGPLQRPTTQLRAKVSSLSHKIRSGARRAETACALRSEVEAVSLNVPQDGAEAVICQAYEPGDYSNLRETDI
T3 sequence (P43140 whole entry): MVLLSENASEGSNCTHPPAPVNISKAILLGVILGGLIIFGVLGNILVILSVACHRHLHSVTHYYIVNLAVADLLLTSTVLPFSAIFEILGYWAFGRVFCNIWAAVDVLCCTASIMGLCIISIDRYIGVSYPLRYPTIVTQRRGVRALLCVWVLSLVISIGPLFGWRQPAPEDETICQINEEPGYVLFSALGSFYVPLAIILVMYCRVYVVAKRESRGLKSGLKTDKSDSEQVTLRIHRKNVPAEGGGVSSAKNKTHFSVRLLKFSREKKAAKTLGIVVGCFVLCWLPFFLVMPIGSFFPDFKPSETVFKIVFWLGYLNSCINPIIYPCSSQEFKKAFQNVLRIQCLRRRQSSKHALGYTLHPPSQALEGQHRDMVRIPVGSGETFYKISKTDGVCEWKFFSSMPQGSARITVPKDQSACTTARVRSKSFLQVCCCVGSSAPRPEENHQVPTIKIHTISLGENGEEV

D(2) dopamine receptor = D(2) dopamine receptor (Rattus norvegicus, UniProt P61169); test: Binding affinity against dopamine receptor D2 on rat striatum using [3H]spiperone as radioligand.; format: tissue-based
[4] = target: Serotonin 1a (5-HT1a) receptor/Adrenergic receptor alpha-1 (Rattus norvegicus) (UniProt P15823+P23944+P43140+P19327); test: Selectivity for 5-HT1A receptor of rat hippocampus and alpha-1 adrenergic receptor of rat cortex.; format: tissue-based
[5] = Binding affinity (Ki) ratio of D2 receptor of rat striatum and 5-HT1A receptor of rat hippocampus.; format: tissue-based
Rattus norvegicus [6] = test: In vivo antagonist activity was measured as forepaw treading(FT) in a behavioral response test in reserpinized rats upon subcutaneous administration; format: functional
Procedure, shortened: (§1)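 Male Wistar rats given reserpine 18 h before use. Test compound or vehicle given 15 min before 8-OH-DPAT (0.25 mg/kg sc). Starting 3 min after agonist, forepaw treading and flat body posture scored every 3 min for 15 min on a ranked intensity scale. Doses expressed as free base. Mean ± SEM; Mann–Whitney U-test against vehicle control.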

Rattus norvegicus [7] = test: In vivo antagonist activity was measured as flat body posture (FBP) in a behavioral response test in reserpinized rats at 1 mg/kg(sc) dose.; format: functional; procedure, shortened: as §1
Rattus norvegicus [8] = test: In vivo antagonist activity was measured as flat body posture (FBP) in a behavioral response test in reserpinized rats at 3 mg/kg(sc) dose.; format: functional; procedure, shortened: as §1
Rattus norvegicus [9] = test: In vivo antagonist activity was measured as flat body posture (FBP) in a behavioral response test in reserpinized rats upon subcutaneous administration; format: functional; procedure, shortened: as §1
Rattus norvegicus [10] = test: In vivo antagonist activity was measured as forepaw treading(FT) in a behavioral response test in reserpinized rats at 1 mg/kg(sc) dose.; format: functional; procedure, shortened: as §1
Rattus norvegicus [11] = test: In vivo antagonist activity was measured as forepaw treading(FT) in a behavioral response test in reserpinized rats at 3 mg/kg(sc) dose.; format: functional; procedure, shortened: as §1

D(2) dopamine receptor, sequence (P61169 whole entry): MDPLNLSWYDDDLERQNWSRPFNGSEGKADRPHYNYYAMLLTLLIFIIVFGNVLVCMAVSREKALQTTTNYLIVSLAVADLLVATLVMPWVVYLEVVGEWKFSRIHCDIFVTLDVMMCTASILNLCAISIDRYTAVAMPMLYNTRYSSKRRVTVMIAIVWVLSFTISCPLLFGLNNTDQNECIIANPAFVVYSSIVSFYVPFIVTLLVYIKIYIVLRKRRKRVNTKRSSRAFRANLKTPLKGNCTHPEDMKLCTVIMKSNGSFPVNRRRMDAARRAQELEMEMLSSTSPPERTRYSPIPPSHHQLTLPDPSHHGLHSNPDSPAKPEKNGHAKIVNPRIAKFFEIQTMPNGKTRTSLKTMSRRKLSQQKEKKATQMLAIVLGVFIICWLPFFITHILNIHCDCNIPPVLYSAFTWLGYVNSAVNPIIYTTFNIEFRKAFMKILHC

Row | SMILES | FSC recovery [1] | Ki [2] | Ki [3] | Ki (D(2) dopamine receptor) | Selectivity [4] | Ratio [5] | Behavior score (Rattus norvegicus [6]) | Behavior score (Rattus norvegicus [7]) | Behavior score (Rattus norvegicus [8]) | Behavior score (Rattus norvegicus [9]) | Behavior score (Rattus norvegicus [10]) | Behavior score (Rattus norvegicus [11])
1 | CN(C)c1ccc(CCCCNCCOc2cc(F)cc3c2OCCC3=O)cc1 | 37% | 28.3 nM | 574 nM | 34.6 nM | 20 | 1.2 |  |  |  |  |  | 
2 | COc1ccc(CCNCCOc2cc(F)cc3c2OCCC3O)cc1 (stereo not drawn) | 68% | 2.34 nM | 13.5 nM | 2.99 nM | 5.8 | 1.3 |  |  |  |  |  | 
3 | CCCN(CCCCc1ccc2c(c1)OCO2)CCOc1cc(F)cc2c1OCCC2=O | 6% | 69 nM | 734 nM | 1540 nM | 11 | 22 |  |  |  |  |  | 
4 | O=C1CCOc2c(OCCNCCCCc3ccccc3)cc(F)cc21 | 16% | 41.8 nM | 91.5 nM | 43.9 nM | 2.2 | 1.1 |  |  |  |  |  | 
5 | COc1ccc(CCCCNCCOc2cc(F)cc3c2OCCC3OC)cc1 (stereo not drawn) | 111% | 18.3 nM | 175 nM | 9.07 nM | 9.6 | 0.5 |  |  |  |  |  | 
6 | COc1ccccc1CCCCNCCOc1cc(F)cc2c1OCCC2=O | 44% | 24 nM | 75.6 nM | 23.7 nM | 3.2 | 0.99 |  |  |  |  |  | 
7 | COc1ccc(CCCCNCCOc2cc(F)cc3c2OCCC3)cc1 | 121% |  |  |  | 12 | 1.2 | 8.8 | 3.8 | 3 | 11.5 | 1.8 | 0.5
8 | COc1ccc(CCNCCOc2cc(F)cc3c2OCCC3=O)cc1 | 9% | 4.04 nM | 317 nM | 38 nM | 78 | 9.4 |  |  |  |  |  | 
9 | COc1ccc(CCCCCNCCOc2cc(F)cc3c2OC(C)CC3)cc1 (stereo not drawn) | 59% | 7.33 nM | 19.1 nM | 3.02 nM | 2.6 | 0.41 |  |  |  |  |  | 
10 | O=C1CCOc2c(OCCNCCCCc3ccc4c(c3)OCCO4)cc(F)cc21 | 65% | 2.6 nM | 303 nM | 25.1 nM | 120 | 9.7 | 7.7 |  | 8.5 | 11 |  | 5.8
11 | COc1ccc(CCCCCCNCCOc2cc(F)cc3c2OC(C)CC3)cc1 (stereo not drawn) | 76% | 8.99 nM | 30.8 nM | 2.31 nM | 3.4 | 0.26 |  |  |  |  |  | 
12 | O=C1CCOc2c(OCCNCCCCc3ccc(O)cc3)cc(F)cc21 | 26% | 55.8 nM | 120 nM | 23.3 nM | 2.2 | 0.42 |  |  |  |  |  | 
13 | COc1ccc(CCCCNCCOc2cc(F)cc3c2OCCC3=O)c2ccccc12 | -15% | 680 nM | 198 nM | 153 nM | 0.29 | 0.23 |  |  |  |  |  | 
14 | CCOc1ccc(CCCCNCCOc2cc(F)cc3c2OCCC3=O)cc1 | 52% | 18 nM | 663 nM | 55.1 nM | 37 | 3.1 |  |  |  |  |  | 
15 | COc1ccc(CCCNCCOc2cc(F)cc3c2OC(C)CC3)cc1 (stereo not drawn) | 40% | 9.53 nM | 19.9 nM | 4.98 nM | 2.1 | 0.52 |  |  |  |  |  | 
16 | O=C1CCOc2c(OCCNCCCCc3ccc(Cl)cc3)cc(F)cc21 | 30% | 19 nM | 98.9 nM | 32.3 nM | 5.2 | 1.7 |  |  |  |  |  | 
